Data taken from ChEMBL document CHEMBL4145461, “Novel non-sulfonamide 5-HT6 receptor partial inverse agonist in a group of imidazo[4,5-b]pyridines with cognition enhancing properties” (Eur J Med Chem, 2018).
Calls of active or inactive are those of the source. The calls are words filed in the database; no cut-off is given here.

Columns and labels:
[1] = target: T1, 5-hydroxytryptamine receptor 6 (Homo sapiens, UniProt P50406); assay: Displacement of [3H]-LSD from human 5HT6R expressed in HEK293 cell membranes after 1 hr by microbeta counting method
T1 sequence (P50406 whole entry): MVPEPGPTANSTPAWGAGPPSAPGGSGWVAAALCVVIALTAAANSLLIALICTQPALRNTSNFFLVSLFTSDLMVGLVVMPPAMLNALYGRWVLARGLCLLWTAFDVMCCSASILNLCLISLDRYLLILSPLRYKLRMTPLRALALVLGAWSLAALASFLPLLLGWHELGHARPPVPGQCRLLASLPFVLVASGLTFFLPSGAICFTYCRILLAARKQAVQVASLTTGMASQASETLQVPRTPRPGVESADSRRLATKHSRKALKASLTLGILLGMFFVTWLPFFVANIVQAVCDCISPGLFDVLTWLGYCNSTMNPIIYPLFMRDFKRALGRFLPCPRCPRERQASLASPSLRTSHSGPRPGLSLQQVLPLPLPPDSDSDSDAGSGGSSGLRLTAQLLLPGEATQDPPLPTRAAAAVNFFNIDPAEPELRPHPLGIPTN
How it was run: (§1)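 HEK293 (5-HT1A, 5-HT6, 5-HT7b, D2L) or CHO-K1 (5-HT2A) membranes, all Tris–HCl with 4 mM MgCl2 plus receptor-specific EDTA/pargyline/ascorbate (D2L adds NaCl, KCl, CaCl2). Nonspecific binding: 10 μM 5-HT (5-HT1A, 5-HT7), chlorpromazine (5-HT2A), methiothepine (5-HT6), haloperidol (D2L). Triplicate, 7–8 concentrations (10⁻¹¹–10⁻⁴ M), filtration; Ki via Cheng–Prusoff, mean of three experiments. Incubation 1 h 37 °C; 5-HT1A 1 h and 5-HT2A 1.5 h, room temperature.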

[2] = target: T1, 5-hydroxytryptamine receptor 6; assay: Antagonist activity at 5HT6R (unknown origin) transfected in NG108-15 cells co-transfected with CAMYEL assessed as reduction in cAMP levels after 5 mins by Coelanterazine H-based BRET assay; assay type: functional, cell-based
[3] = target: T2, 5-hydroxytryptamine receptor 1A (Homo sapiens, UniProt P08908); assay: Displacement of [3H]-8-OH-DPAT from human 5HT1AR expressed in HEK293 cell membranes after 1 hr by microbeta counting method
T2 sequence (P08908 whole entry): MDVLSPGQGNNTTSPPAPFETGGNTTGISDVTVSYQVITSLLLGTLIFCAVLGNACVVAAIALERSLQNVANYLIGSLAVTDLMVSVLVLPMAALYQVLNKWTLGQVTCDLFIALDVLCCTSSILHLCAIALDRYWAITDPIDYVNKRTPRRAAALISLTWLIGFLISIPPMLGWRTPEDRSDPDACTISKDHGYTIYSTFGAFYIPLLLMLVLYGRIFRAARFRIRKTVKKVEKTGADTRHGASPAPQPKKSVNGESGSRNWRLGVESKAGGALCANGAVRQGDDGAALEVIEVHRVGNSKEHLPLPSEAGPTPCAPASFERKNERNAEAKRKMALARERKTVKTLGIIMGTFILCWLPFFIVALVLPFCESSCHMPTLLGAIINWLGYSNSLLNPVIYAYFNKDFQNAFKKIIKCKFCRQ
How it was run: as §1, with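 “experiments.” for “experiments. Incubation 1 h 37 °C; 5-HT1A 1 h and 5-HT2A 1.5 h, room temperature.”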

[4] = target: 5-hydroxytryptamine receptor 2A (Homo sapiens, UniProt P28223); assay: Displacement of [3H]-Ketanserin from human 5HT2AR expressed in CHO-K1 cell membranes after 1.5 hrs by microbeta counting method
5-hydroxytryptamine receptor 2A, sequence (P28223 whole entry): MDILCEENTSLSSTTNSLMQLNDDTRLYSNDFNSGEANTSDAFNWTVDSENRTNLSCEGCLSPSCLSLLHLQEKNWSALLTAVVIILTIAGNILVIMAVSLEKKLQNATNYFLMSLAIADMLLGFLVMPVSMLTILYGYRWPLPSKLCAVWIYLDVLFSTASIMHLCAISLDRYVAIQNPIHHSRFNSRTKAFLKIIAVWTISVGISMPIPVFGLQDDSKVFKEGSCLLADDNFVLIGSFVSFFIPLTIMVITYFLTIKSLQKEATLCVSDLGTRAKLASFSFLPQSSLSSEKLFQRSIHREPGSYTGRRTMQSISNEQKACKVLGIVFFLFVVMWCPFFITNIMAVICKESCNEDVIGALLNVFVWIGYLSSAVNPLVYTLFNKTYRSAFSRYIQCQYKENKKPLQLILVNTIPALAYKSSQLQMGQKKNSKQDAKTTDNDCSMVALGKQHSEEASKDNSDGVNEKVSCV
How it was run: as §1, with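 “experiments.” for “experiments. Incubation 1 h 37 °C; 5-HT1A 1 h and 5-HT2A 1.5 h, room temperature.”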

[5] = target: 5-hydroxytryptamine receptor 7 (Homo sapiens, UniProt P34969); assay: Displacement of [3H]-5-CT from human 5HT7BR expressed in HEK293 cell membranes after 1 hr by microbeta counting method; how it was run: as §1
5-hydroxytryptamine receptor 7, sequence (P34969 whole entry): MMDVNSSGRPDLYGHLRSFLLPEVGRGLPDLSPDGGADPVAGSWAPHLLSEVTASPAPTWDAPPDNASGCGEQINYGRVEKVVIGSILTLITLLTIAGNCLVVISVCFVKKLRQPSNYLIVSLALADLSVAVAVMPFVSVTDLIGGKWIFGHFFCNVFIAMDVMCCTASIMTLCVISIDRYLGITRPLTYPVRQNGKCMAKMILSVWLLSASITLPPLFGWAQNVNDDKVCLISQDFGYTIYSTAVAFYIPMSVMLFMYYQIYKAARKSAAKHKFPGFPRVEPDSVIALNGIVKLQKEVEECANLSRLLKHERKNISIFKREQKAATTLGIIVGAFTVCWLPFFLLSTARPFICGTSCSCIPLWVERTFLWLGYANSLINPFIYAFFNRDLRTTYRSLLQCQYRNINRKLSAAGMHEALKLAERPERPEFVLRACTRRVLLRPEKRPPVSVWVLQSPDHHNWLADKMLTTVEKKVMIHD

D(2) dopamine receptor = D(2) dopamine receptor (Homo sapiens, UniProt P14416); assay: Displacement of [3H]-Raclopride from human dopamine D2L receptor expressed in HEK293 cell membranes after 1 hr by microbeta counting method; how it was run: as §1
D(2) dopamine receptor, sequence (P14416 whole entry): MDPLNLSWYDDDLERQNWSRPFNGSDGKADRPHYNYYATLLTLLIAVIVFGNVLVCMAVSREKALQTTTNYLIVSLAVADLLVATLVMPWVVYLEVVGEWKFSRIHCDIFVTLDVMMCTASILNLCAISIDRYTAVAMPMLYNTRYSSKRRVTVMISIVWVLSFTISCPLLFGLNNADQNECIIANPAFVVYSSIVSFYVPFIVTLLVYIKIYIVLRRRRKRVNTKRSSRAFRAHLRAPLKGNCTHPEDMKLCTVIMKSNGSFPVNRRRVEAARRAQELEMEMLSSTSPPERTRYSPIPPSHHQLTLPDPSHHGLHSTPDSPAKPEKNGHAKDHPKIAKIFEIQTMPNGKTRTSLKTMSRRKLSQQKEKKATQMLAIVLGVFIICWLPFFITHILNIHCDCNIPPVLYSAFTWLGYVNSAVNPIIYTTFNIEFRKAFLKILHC

[6] = target: T1, 5-hydroxytryptamine receptor 6; assay: Binding affinity to 5HT6R (unknown origin)
Rattus norvegicus [7] = assay: Reversal of SCOP-induced cognitive impairment in Sprague-Dawley rat assessed as reduction in time spent exploring novel object over familiar object at 0.3 mg/kg, po administered 120 mins before familiarization phase measured for 3 mins post familiarization phase by novel object recognition assay; assay type: functional, organism-based
Rattus norvegicus [8] = assay: Reversal of SCOP-induced cognitive impairment in Sprague-Dawley rat assessed as reduction in time spent exploring novel object over familiar object at 1 mg/kg, po administered 120 mins before familiarization phase measured for 3 mins post familiarization phase by novel object recognition assay; assay type: functional, organism-based
How it was run: (§2)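 Male Sprague–Dawley rats, habituated to the arena 5 min 24 h before testing. PCP (5 mg/kg i.p., 45 min) or scopolamine (1.25 mg/kg i.p., 30 min) given before familiarization trial T1; test compound or donepezil given p.o. 120 min before T1. T1 and T2 each last 3 min, separated by an inter-trial interval. DI = (EB−EA)/(EA+EB) from T2 exploration time; 8–10 rats/group; ANOVA with Newman–Keuls.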

Rattus norvegicus [9] = assay: Reversal of PCP-induced cognitive impairment in Sprague-Dawley rat assessed as reduction in time spent exploring novel object over familiar object at 0.3 to 1 mg/kg, po administered 120 mins before familiarization phase measured for 3 mins post familiarization phase by novel object recognition assay; assay type: functional, organism-based; how it was run: as §2

Row | Ki [1] | Structure (SMILES) | further results
1 | 13 nM | CC(C)c1nc2c(N3CCNCC3)ccnc2n1Cc1cccc(F)c1 | IC50 [2]: 69.5 nM; Ki [3]: 5930 nM; Ki [4]: 475 nM; Ki [5]: 11900 nM; Ki (D(2) dopamine receptor): 3440 nM
2 | 165 nM | COc1cccc(Cn2c(CC(C)(C)C)nc3c(N4CCNCC4)ccnc32)c1 | –
3 | 337 nM | COc1ccccc1Cn1c(C)nc2c(N3CCNCC3)ccnc21 | –
4 | 30 nM | CCC(CC)c1nc2c(N3CCNCC3)ccnc2n1Cc1cccc(Cl)c1 | –
5 | 26 nM | Cc1cccc(Cn2c(C)nc3c(N4CCNCC4)ccnc32)c1 | –
6 | 61 nM | CC(C)c1nc2c(N3CCNCC3)ccnc2n1Cc1ccccc1F | –
7 | 80 nM | CC(C)c1nc2c(N3CCNCC3)ccnc2n1Cc1ccc(F)cc1 | –
8 | 101 nM | Cc1nc2c(N3CCNCC3)ccnc2n1Cc1ccccc1 | –
9 | 92 nM | COc1cccc(Cn2c(C(C)C)nc3c(N4CCNCC4)ccnc32)c1 | –
10 | 126 nM | CC(C)c1nc2c(N3CCNCC3)nccc2n1Cc1cccc(Cl)c1 | –
11 | 80 nM | CC(C)c1nc2c(N3CCNCC3)ccnc2n1CCc1cccc(Cl)c1 | –
12 | 312 nM | Cc1nc2c(N3CCNCC3)ccnc2n1CCc1cccc(Cl)c1 | –
13 | 21 nM | Cc1nc2c(N3CCNCC3)ccnc2n1Cc1cccc(Cl)c1 | –
14 | 62 nM | Cc1nc2c(N3CCNCC3)ccnc2n1Cc1cccc(C(F)(F)F)c1 | –
15 | 42 nM | CCC(CC)c1nc2c(N3CCNCC3)ccnc2n1Cc1cccc(C)c1 | –
16 | 142 nM | Cc1cccc(Cn2c(CC(C)(C)C)nc3c(N4CCNCC4)ccnc32)c1 | –
17 | 36 nM | CCc1nc2c(N3CCNCC3)ccnc2n1Cc1ccccc1 | –
18 | 7 nM | CCc1nc2c(N3CCNCC3)ccnc2n1Cc1cccc(Cl)c1 | IC50 [2]: 51.9 nM; Ki [3]: 1350 nM; Ki [4]: 449 nM; Ki [5]: 8750 nM; Ki (D(2) dopamine receptor): 6100 nM
19 | 107 nM | CC(C)c1nc2c(N3CCNCC3)ccnc2n1Cc1ccc(Cl)cc1 | –

The remaining lines, values behind:

Row | Structure (SMILES) | Ki [1] | further results
20 | CCC(CC)c1nc2c(N3CCNCC3)ccnc2n1Cc1ccccc1Cl | 108 nM | –
21 | Clc1cccc(CCn2cnc3c(N4CCNCC4)ccnc32)c1 | 1250 nM | –
22 | CCc1nc2c(N3CCNCC3)ccnc2n1Cc1ccccc1Cl | 177 nM | –
23 | CCc1nc2c(N3CCNCC3)ccnc2n1Cc1cc(F)ccc1F | 57 nM | –
24 | Cc1nc2c(N3CCNCC3)ccnc2n1Cc1ccccc1Cl | 829 nM | –
25 | NC(=O)NC[C@@H]1CCCc2cc(S(=O)(=O)c3cccc(F)c3)ccc21 | – | Ki [6]: 0.2 nM
26 | Fc1cccc(CCn2cnc3c(N4CCNCC4)ccnc32)c1 | 1300 nM | –
27 | CCc1nc2c(N3CCNCC3)ccnc2n1Cc1ccc(F)c(F)c1 | 139 nM | –
28 | Clc1cccc(Cn2cnc3c(N4CCNCC4)nccc32)c1 | 320 nM | –
29 | COc1cc2c(cc1OC)C(=O)C(CC1CCN(Cc3ccccc3)CC1)C2 (stereo not drawn) | – | Activity (Rattus norvegicus [7]): inactive; Activity (Rattus norvegicus [8]): Active
30 | CCc1nc2c(N3CCNCC3)ccnc2n1CCc1cccc(Cl)c1 | 42 nM | –
31 | O=S(=O)(c1ccccc1)n1ncc2c(N3CCNCC3)nccc21 | – | Ki [6]: 5 nM
32 | O=S(=O)(c1ccccc1)c1cnc2c(N3CCNCC3)cccc2c1 [INTEPIRDINE] | – | Ki [5]: 14200 nM; Ki (D(2) dopamine receptor): 997 nM; Activity (Rattus norvegicus [9]): Active
33 | CC(C)c1nc2c(N3CCNCC3)ccnc2n1Cc1cccc(Cl)c1 | – | Ki [3]: 2280 nM; Ki [4]: 694 nM; Ki [5]: 7140 nM; Ki (D(2) dopamine receptor): 2940 nM
34 | c1ccc(Cn2cnc3c(N4CCNCC4)ccnc32)cc1 | 110 nM | –
35 | Clc1cccc(Cn2cnc3c(N4CCNCC4)ccnc32)c1 | 33 nM | –
36 | Clc1cccc(Cn2c(-c3cccs3)nc3c(N4CCNCC4)ccnc32)c1 | 165 nM | –
37 | c1ccc(Cn2cnc3c(N4CCNCC4)nccc32)cc1 | 450 nM | –
38 | Cc1nc2c(N3CCNCC3)nccc2n1Cc1ccccc1 | 374 nM | –
39 | Fc1ccc(-c2nc3c(N4CCNCC4)ccnc3n2Cc2cccc(F)c2)cc1 | 162 nM | –
40 | Cc1nc2c(N3CCNCC3)ccnc2n1Cc1ccc(F)cc1 | 317 nM | –
41 | Cc1nc2c(N3CCNCC3)nccc2n1Cc1cccc(Cl)c1 | 254 nM | –
42 | CCc1nc2c(N3CCNCC3)ccnc2n1CCc1cccc(F)c1 | 56 nM | –
